For test [1], the target named is T1, hCBS (human cystathionine β-synthase) (Homo sapiens, UniProt P35520).
T1 sequence (P35520 1-551): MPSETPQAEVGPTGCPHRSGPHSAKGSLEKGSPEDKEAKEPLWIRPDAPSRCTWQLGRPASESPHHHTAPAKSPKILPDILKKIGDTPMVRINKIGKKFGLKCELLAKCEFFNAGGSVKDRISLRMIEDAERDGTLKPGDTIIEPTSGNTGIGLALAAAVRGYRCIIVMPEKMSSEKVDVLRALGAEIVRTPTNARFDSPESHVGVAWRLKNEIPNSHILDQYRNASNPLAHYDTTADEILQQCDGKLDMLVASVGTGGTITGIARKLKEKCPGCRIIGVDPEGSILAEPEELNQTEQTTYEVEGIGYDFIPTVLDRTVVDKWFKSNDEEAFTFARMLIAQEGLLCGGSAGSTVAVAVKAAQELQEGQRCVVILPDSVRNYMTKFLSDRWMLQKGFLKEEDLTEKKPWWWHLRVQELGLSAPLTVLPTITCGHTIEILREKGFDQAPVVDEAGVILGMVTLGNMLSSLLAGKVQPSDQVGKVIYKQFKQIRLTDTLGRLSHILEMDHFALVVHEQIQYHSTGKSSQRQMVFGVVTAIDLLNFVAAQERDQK
Description: isothermal titration calorimetry, two independent types of sites model. It is filed as binding. In short, it runs like this: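 Purified human CBS in 20 mM Hepes pH 7.4 titrated with SAM by ITC. Without salt: 8 μM tetramer, 50 injections of 0.7 mM SAM spaced 150 s. With 200 mM NaCl: 20 μM tetramer, 19 injections of 1.06 mM SAM spaced 250 s. Isotherms fitted to a two independent types of sites model; salt titrations repeated in four independent experiments.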
On the technique in general: ITC needs no label: the signal is the heat of the interaction.

In test [2] the target is T1, hCBS (human cystathionine β-synthase). Description: radioisotope CBS activity assay with L-[U-14C]serine. It is filed as biochemical.
Test [3] addresses T2, Human cystathionine beta-synthase (human), P35520.
T2 chain: T1 sequence (P35520 1-551)
Briefly: dynamic light scattering. As to conditions: remark: other sources report otherwise.

Data on two molecules can be found in article PMC4112162 (Biochimica et biophysica acta, 2014).

As usually defined, the Kd is the free concentration of one partner at which half of the binding sites on the other are occupied at equilibrium, for simple one-to-one binding. Lower therefore signals higher affinity. The term EC50 denotes the concentration that produces a half-maximal response. `C[S+](CC[C@H](N)C(=O)O)C[C@H]1O[C@@H](n2cnc3c(N)ncnc32)[C@H](O)[C@@H]1O` (stereo partly drawn) [SAM] came in with a Kd in test [1] of 0.013 µM. Moreover, the concentration giving a half-maximal response (EC50) in test [2] is 3.7 ± 0.2 µM.

B1: Human cystathionine beta-synthase, P35520 1-551 (enzyme)
chain: T1 sequence (P35520 1-551)
Broadly, the stoichiometry N is a count of units in the complex or per binding partner. B1: the stoichiometry N in test [3] turned out to be 4.
